Usually T/C stands for the ratio of treated to control.

Drawing on ChEMBL document CHEMBL3244426, “Synthesis and biological activities of ftorafur metabolites. 3'- and 4'-hydroxyftorafur” (1979), this text covers T/C, ED50 and Activity for four compounds.

Holding throughout (assay type): functional
The subject of assay [1] is L1210. In words: In-vivo antitumor activity against mouse L1210 cells at 80 mg/kg relative to control.
Assay [2] relates to HeLa. Put plainly: Growth inhibition of human HeLa cells. The settings on record: read-out: ID50.
Assay [3] has as its system HeLa. In words: Inhibition of cell cycle traverse in human HeLa cells assessed as mitotic index at 100 ug/ml after 16 hrs. The arrangement: scale not given: the % may be the effect or the level left. In a few lines:
(§1)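 HeLa cells were plated at 3.5 × 10^5 per 35-mm dish in Eagle's MEM with 10% fetal calf serum and antibiotics the day before. They were then exposed to drug in the same medium with 0.05 µg/mL colcemid for 16 h. Cells were trypsinized, cytocentrifuged onto slides and fixed in 3:1 MeOH–AcOH. The read-out was the mitotic index, mitotic cells as a percentage of cells counted.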

In assay [4] the test system is HeLa. In words: Inhibition of cell cycle traverse in human HeLa cells assessed as mitotic index at 200 ug/ml after 16 hrs. The arrangement: scale not given: the % may be the effect or the level left. The method, boiled down: as §1
The test system of assay [5] is L1210. In words: In-vivo antitumor activity against mouse L1210 cells at 60 mg/kg relative to control.
Assay [6] concerns L1210. Put plainly: In-vivo antitumor activity against mouse L1210 cells at 100 mg/kg relative to control.
The subject of assay [7] is HeLa. In words: Inhibition of cell cycle traverse in human HeLa cells assessed as mitotic index at 12.5 ug/ml after 16 hrs. The arrangement: scale not given: the % may be the effect or the level left. The method, boiled down:
(§2)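 HeLa cells (3.5 × 10^5) plated the day before in Eagle's MEM with 10% fetal calf serum and antibiotics. Drug added in the same medium with colcemid 0.05 µg/mL, incubated about 16 h. Cells trypsinized, cytocentrifuged onto slides, fixed in 3:1 MeOH-AcOH. Mitotic and interphase cells counted; mitotic index = % of total. Lower index means greater inhibition of cell cycle traverse.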

Assay [8] deals with L1210. In words: In-vivo antitumor activity against mouse L1210 cells at 20 mg/kg relative to control.
For assay [9], the system named is HeLa. In words: Inhibition of cell cycle traverse in human HeLa cells assessed as mitotic index at 50 ug/ml after 16 hrs. The arrangement: scale not given: the % may be the effect or the level left. In a few lines: as §2
For assay [10], the system named is HeLa. In words: Inhibition of cell cycle traverse in human HeLa cells assessed as mitotic index at 25 ug/ml after 16 hrs. Details: scale not given: the % may be the effect or the level left. In a few lines: as §2

Structures are written as SMILES. ≈ marks a conversion by molar mass, not a printed value.

Consider `O=c1[nH]c(=O)n(C2CCCO2)cc1F` (racemic) [TEGAFUR], for which, in the assay on L1210 [1], the T/C worked out at 102%. In addition, the ED50 in the assay on HeLa [2] was determined as 200 µg/mL (≈ 999 µM). Moreover, the values for the Activity in the assay on HeLa [3] and in the assay on HeLa [4] were 60.3% and 36%, respectively.

For the compound `O=c1[nH]c(=O)n([C@@H]2OCC[C@H]2O)cc1F` (relative stereo), the T/C stood at 98% with L1210 [1], 108% in the assay with L1210 [5] and 96% with L1210 [6]. The Activity turned out to be 64% in the assay on HeLa [3] and 34.7% with HeLa [4].

For the compound `O=c1[nH]c(=O)n([C@H]2C[C@@H](O)CO2)cc1F` (relative stereo), the T/C was determined as 91% in the assay on L1210 [1], 106% in the assay with L1210 [5] and 114% in the assay with L1210 [6]. For the same compound, the Activity was 63.3% in the assay on HeLa [3] and 44% in the assay with HeLa [4].

Consider `O=c1[nH]cc(F)c(=O)[nH]1` [FLUOROURACIL], for which the Activity amounted to 45.7% with HeLa [7], 31.7% in the assay on HeLa [9] and 35.8% in the assay with HeLa [10]. The same compound gave a T/C with L1210 [8] of 153%.
